The values below come from ChEMBL document CHEMBL3596096, “Synthesis and biological evaluation of quinones derived from natural product komaroviquinone as anti-Trypanosoma cruzi agents” (Bioorg Med Chem Lett, 2015).

Active and inactive are the calls of the source. No cut-off for these calls is given here. Bounds are passed on as bounds.

As usually defined, the IC50 is the point on the concentration scale where inhibition reaches its midpoint.

The test system of test [1] is Trypanosoma cruzi. The experiment in a line: Antitrypanosomal activity against trypomastigotes stage of Trypanosoma cruzi infected in human HT1080 cells assessed as inhibition of parasite growth after 24 hrs by microscopic analysis. It is filed as functional, organism-based. The settings on record: HT-1080, 24 h. The procedure, abridged: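 Trypomastigotes suspended in DMEM and incubated 24 h with a range of compound concentrations or vehicle (0.1% ethanol). Live parasites were counted microscopically, and the IC50 was determined from the concentration series.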

Test [2] concerns Trypanosoma cruzi. Put plainly: Antitrypanosomal activity against trypomastigotes stage of Trypanosoma cruzi infected in human HT1080 cells assessed as inhibition of parasite growth at 10 uM after 24 hrs by microscopic analysis. It is filed as functional, organism-based. The following applies: HT-1080. The procedure, abridged:
(§1)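 Trypomastigotes suspended in DMEM and exposed 24 h to a single compound concentration, alongside vehicle (0.1% ethanol) control and benznidazole. Live parasites were counted microscopically. Values are the mean of four independent experiments, with significance versus control by two-tailed unpaired Student's t-test.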

The test system of test [3] is Trypanosoma cruzi. Put plainly: Antitrypanosomal activity against trypomastigotes stage of Trypanosoma cruzi infected in human HT1080 cells assessed as inhibition of parasite growth at 1 uM after 24 hrs by microscopic analysis. It is filed as functional, organism-based. The settings on record: HT-1080. The procedure, abridged:
as §1

Test [4] relates to HT-1080. The experiment in a line: Induction of reactive oxygen species formation in human HT1080 cells at 10 to 50 µM by fluorometric analysis. It is filed as functional, cell-based. The following applies: […]. The procedure, abridged:
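Intracellular ROS in host HT1080 cells was measured with an intracellular ROS assay kit, read out as fluorescence intensity (RFU). H2O2 and benznidazole were included for comparison.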

As for `COC1=C(C(C)C)C(=O)C=C(Cc2ccccc2)C1=O`, in test [1], the IC50 is greater than 10000 nM.

As to `COC1=C(C(C)C)C(=O)C=C(CN2CCCC2=O)C1=O`, the IC50 in test [1] is greater than 10000 nM.

For the compound `COC1=C(C(C)C)C(=O)C=C(CN(C(=O)C2CCCCC2)C2CCCCC2)C1=O`, the IC50 in test [1] worked out at 2400 nM.

For `COc1cc(C[C@@]23CCCC(C)(C)[C@@H]2CC(=O)O3)c(OC)c(OC)c1C(C)C`, the “growth inhibition (GI)” value in test [2] was “inactive”.

As for `COC1=C(C(C)C)C(=O)C=C(Cn2cnc([N+](=O)[O-])c2)C1=O`, the 50% inhibitory concentration (IC50) in test [1] was greater than 10000 nM.

Turning to `COC(=O)C[C@@H]1C(Cc2cc(OC)c(C(C)C)c(OC)c2OC)=CCCC1(C)C`, the “growth inhibition (GI)” value in test [2] is “inactive”.

In the case of `COC1=C(C(C)C)C(=O)C=C(CN(C)C(=O)c2ccccc2)C1=O`, in test [1], the IC50 was greater than 10000 nM.

`COC1=C(C(C)C)C(=O)C=C(COC(Cn2cncn2)c2ccc(F)cc2F)C1=O` (centres undefined): the IC50 in test [1] came out at 300 nM.

Turning to `COC1=C(C(C)C)C(=O)C=C(COc2cccnc2)C1=O`, the IC50 in test [1] was greater than 10000 nM.

On to `COC1=C(C(C)C)C(=O)C=C(C[C@@]23CCCC(C)(C)[C@@H]2CC(=O)O3)C1=O`, for which the “growth inhibition (GI)” value in test [3] and in test [2] was “Active” throughout.

As to `COc1c(C[C@@]23CCCC(C)(C)[C@@H]2CC(=O)O3)c(I)c(OC)c(C(C)C)c1OC`, in test [2], the “growth inhibition (GI)” value was “inactive”.

As for `COC1=C(C(C)C)C(=O)C=C(CN2C(=O)CCc3ccccc32)C1=O`, the IC50 in test [1] worked out at 2000 nM.

Regarding `COC1=C(C(C)C)C(=O)C=C(COc2ccccc2)C1=O`, the half-maximal inhibitory concentration (IC50) in test [1] was greater than 10000 nM.

As for `COC1=C(C(C)C)C(=O)C=C(COC2CCCCC2)C1=O`, in test [1], the IC50 was greater than 10000 nM.

On to `COC1=C(C(C)C)C(=O)C=C(CC(C)(C)O)C1=O`, for which the half-inhibitory concentration (IC50) in test [1] was greater than 10000 nM.

Consider `COC1=C(C(C)C)C(=O)C(C(C)(C)O)=C(C)C1=O`, for which the “growth inhibition (GI)” value in test [3] and in test [2] was “Active” throughout.

For `COC1=C(C(C)C)C(=O)C=C(CC2(O)CCCCC2)C1=O`, in test [1], the IC50 came out at 590 nM.

Consider `COC1=C(C(C)C)C(=O)C=C(CN(C)C(=O)C2CCCCC2)C1=O`, for which the concentration for half-maximal inhibition (IC50) in test [1] amounted to 1100 nM.

On to `COC1=C(C(C)C)C(=O)C=C(Cn2cncn2)C1=O`, for which, in test [1], the concentration for half-maximal inhibition (IC50) is 9800 nM.

`CCCCCCCC1=CC(=O)C(C(C)C)=C(OC)C1=O`: the IC50 in test [1] is greater than 10000 nM.

On to `COC1=C(C(C)C)C(=O)C=C(COC(C)C)C1=O`, for which the IC50 in test [1] is greater than 10000 nM.

As for `O=C(Cn1ccnc1[N+](=O)[O-])NCc1ccccc1` [BENZNIDAZOLE], the outcome in test [4] was Active. Further, in test [1], the IC50 stood at 6800 nM.

On to `COC1=C(C(C)C)C(=O)C=C(CC2CCCCC2)C1=O`, for which, in test [1], the IC50 is greater than 10000 nM.

For the compound `COC1=C(C(C)C)C(=O)C=C(CC(O)(Cn2cncn2)c2ccc(F)cc2F)C1=O` (centres undefined), the outcome in test [4] was Active. Also, in test [1], the IC50 turned out to be 540 nM.

For `COC1=C(C(C)C)C(=O)C=C(CNC(=O)C2CCCCC2)C1=O`, in test [1], the IC50 came out at 330 nM.

Consider `COc1c2c(c(OC)c(C(C)C)c1OC)C1(O)C[C@H]3C(C)(C)CCC[C@@]3(C2)O1`, for which the “growth inhibition (GI)” value in test [2] was “inactive”.

`COC1=C(C(C)C)C(=O)C2=C(C[C@@]34CCCC(C)(C)[C@@H]3C[C@]2(O)O4)C1=O` [KOMAROVIQUINONE]: the “growth inhibition (GI)” value in test [3] and in test [2] was “Active” each time. In test [4], the result was Active. Further, in test [1], the concentration for half-maximal inhibition (IC50) turned out to be 250 nM.
